In ChEMBL document CHEMBL1127484, “5-Aryl-3-(alkylthio)-4H-1,2,4-triazoles as selective antagonists of strychnine-induced convulsions and potential antispastic agents” (J Med Chem, 1994):

Key:
Mus musculus [1] = experiment: Effective dose required for antagonist activity against 3-mercaptopropionic-acid-induced seizures in mice when administered intraperitoneally; Range is 100-200; type: functional; details: ip
Method in brief: (§1)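 CD-1 male mice (18–26 g), groups of 5 or 10, housed individually, dosed ip in distilled H2O or H2O/Tween 80. Convulsant given 30 min later. Strychnine sulfate 2.7 mg/kg ip: protection = no tonic extension >15 min. MES 50 mA, 0.2 s, corneal: no tonic hind-limb extension. PTZ 60 mg/kg iv: no clonic seizures for 2 min. MPA 100 mg/kg iv: no seizures for 5 min. ED50 by quantal analysis from ≥4 doses, ≥10 mice each.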

Mus musculus [2] = experiment: Effective dose required for antagonist activity against maximal electroshock induced seizures in mice when administered intraperitoneally; Range is 100-200; type: functional; details: ip; method in brief: as §1
Mus musculus [3] = experiment: Effective dose required for antagonist activity against pentylenetetrazole-induced seizures in mice when administered intraperitoneally; Range is 25-50; type: functional; details: ip; method in brief: as §1
Mus musculus [4] = experiment: Effective dose required for antagonist activity against strychnine induced seizures in mice when administered intraperitoneally; type: functional; details: ip; method in brief: as §1
[5] = Dose encompassing the 50% lethal effect was recorded when administered intraperitoneally in mice; type: ADME, organism-based; details: mouse, in vivo, ip
Method in brief: (§2)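 Deaths were recorded over the 7 days after dosing. The estimated LD50 was taken as the dose range spanning 50% lethality.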

Mus musculus [6] = experiment: Effective dose required for antagonist activity against maximal electroshock induced seizures in mice when administered intraperitoneally; type: functional; details: ip; method in brief: as §1
Mus musculus [7] = experiment: Effective dose required for antagonist activity against pentylenetetrazole-induced seizures in mice when administered intraperitoneally; type: functional; details: ip; method in brief: as §1
Mus musculus [8] = experiment: Effective dose required for antagonist activity against 3-mercaptopropionic-acid induced seizures in mice when administered intraperitoneally; type: functional; details: ip; method in brief: as §1
[9] = Dose encompassing the 50% lethal effect was recorded when administered intraperitoneally in mice; Range is 400-800; type: ADME, organism-based; details: mouse, in vivo, ip; method in brief: as §2
Mus musculus [10] = experiment: Effective dose required for antagonist activity against pentylenetetrazole-induced seizures in mice when administered intraperitoneally; Range is 50-100; type: functional; details: ip; method in brief: as §1
Mus musculus [11] = experiment: Effective dose required for antagonist activity against strychnine induced seizures in mice when administered intraperitoneally; Range is 50-100; type: functional; details: ip; method in brief: as §1
Mus musculus [12] = experiment: Effective dose required for antagonist activity against pentylenetetrazole-induced seizures in mice when administered intraperitoneally; 100-200; type: functional; details: ip; method in brief: as §1
[13] = Dose encompassing the 50% lethal effect was recorded when administered intraperitoneally in mice; 400-800; type: ADME, organism-based; details: mouse, in vivo, ip; method in brief: as §2
Mus musculus [14] = experiment: Effective dose required for antagonist activity against pentylenetetrazole-induced seizures in mice when administered intraperitoneally; Range is 100-200; type: functional; details: ip; method in brief: as §1

SMILES	ED50 (Mus musculus [4]) [mg/kg]	LD50 [5] [mg/kg]	ED50 (Mus musculus [6]) [mg/kg]	ED50 (Mus musculus [7]) [mg/kg]	ED50 (Mus musculus [8]) [mg/kg]	other results
CCn1c(SC)nnc1-c1ccccc1F	75	> 800				ED50 (Mus musculus [1]): 200 mg/kg; ED50 (Mus musculus [2]): 200 mg/kg; ED50 (Mus musculus [3]): 50 mg/kg
Cn1c(-c2ccccc2F)nnc1S(C)(=O)=O	17.6	> 800	> 100	> 100	> 100	
CSc1nnc(-c2ccccc2F)n1C	8.8		> 200	61.3		LD50 [9]: 800 mg/kg
CSc1nc(-c2ccccc2)n(C)n1	> 100	> 800	> 100	> 100	> 100	
Cc1ccc(-c2nnc(S(C)(=O)=O)n2C)cc1	> 200	> 800	> 200	> 200	> 200	
Cn1c(-c2ccccc2)nnc1[S+](C)[O-] (stereo unspecified)	18.6		> 100	> 100	> 100	LD50 [9]: 800 mg/kg
CCS(=O)(=O)c1nnc(-c2ccccc2)n1C		> 800	> 200			ED50 (Mus musculus [1]): 200 mg/kg; ED50 (Mus musculus [10]): 100 mg/kg
CSc1nnc(-c2cccc(F)c2)n1C	13.8	> 800	> 200	> 200	> 200	
CSc1nnc(-c2cccc3ccccc23)n1C	> 200	> 800	> 200	> 200	> 200	
Cn1c(-c2ccccc2F)nnc1[S+](C)[O-] (stereo unspecified)	20	> 800	> 200	57.9	> 200	
Cn1nc([S+](C)[O-])nc1-c1ccccc1 (stereo unspecified)	> 200	> 800	> 200	> 200	> 200	
CSc1n[nH]c(-c2ccc(F)cc2)n1	> 200	> 800	> 200	> 200	> 200	
Cn1nc(-c2cccc(F)c2)nc1S(C)(=O)=O	> 100		> 100	> 100	> 100	LD50 [9]: 800 mg/kg
CCSc1nnc(-c2ccccc2F)n1C					> 200	ED50 (Mus musculus [2]): 200 mg/kg; ED50 (Mus musculus [10]): 100 mg/kg; LD50 [9]: 800 mg/kg
Cc1ccc(-c2nnc([S+](C)[O-])n2C)cc1 (stereo unspecified)		> 800	> 200	> 200	> 200	ED50 (Mus musculus [11]): 100 mg/kg
CSc1nnc(-c2ccc(Cl)cc2)n1C	28.1	> 800	> 200	> 200		
Cn1nc(-c2ccccc2)nc1S(C)(=O)=O	> 200	> 800	> 200	> 200	> 200	
COc1ccc(-c2nnc([S+](C)[O-])n2C)cc1 (stereo unspecified)			> 100	> 100	> 100	LD50 [9]: 800 mg/kg; ED50 (Mus musculus [11]): 100 mg/kg
Cn1c(-c2cccc3ccccc23)nnc1S(C)(=O)=O	> 200	> 800	> 200	> 200	> 200	
Cn1nc(-c2ccc(Cl)cc2)nc1S(C)(=O)=O	> 200	> 800	> 200	> 200	> 200	

SMILES	ED50 (Mus musculus [4]) [mg/kg]	LD50 [5] [mg/kg]	ED50 (Mus musculus [6]) [mg/kg]	ED50 (Mus musculus [7]) [mg/kg]	ED50 (Mus musculus [8]) [mg/kg]	other results
CSc1nnc(-c2cccs2)n1C	34.1		> 100	> 100	> 100	LD50 [9]: 800 mg/kg
COc1ccc(-c2nnc(SC)n2C)cc1	> 100		> 100	> 100	> 100	LD50 [9]: 800 mg/kg
CSc1nnc(-c2ccc(F)cc2)n1C	33.4	> 800	> 200	> 200	> 200	
CCSc1nnc(-c2ccccc2)n1C	> 200		> 200		> 200	ED50 (Mus musculus [12]): 200 mg/kg; LD50 [13]: 800 mg/kg
CCS(=O)(=O)c1nnc(-c2ccccc2F)n1C	85.8	> 800	> 200		> 200	ED50 (Mus musculus [14]): 200 mg/kg
CSc1nc(-c2ccccc2)nn1C	> 200	> 800			> 200	ED50 (Mus musculus [2]): 200 mg/kg; ED50 (Mus musculus [10]): 100 mg/kg
CC[S+]([O-])c1nnc(-c2ccccc2)n1C (stereo unspecified)		> 800	> 200		> 200	ED50 (Mus musculus [14]): 200 mg/kg
O=C1NC(=O)C(c2ccccc2)(c2ccccc2)N1 [PHENYTOIN]	> 200		25.9	> 32	89	
CSc1nnc(-c2ccccc2Cl)n1C	> 50		> 50	> 50	> 50	LD50 [9]: 800 mg/kg
CN1C(=O)CN=C(c2ccccc2)c2cc(Cl)ccc21 [DIAZEPAM]	40.6		14.8	1.5	0.9	
CSc1nc(-c2ccc(Cl)cc2)nn1C	> 200	> 800	> 200		> 200	ED50 (Mus musculus [10]): 100 mg/kg
COc1ccc(-c2nnc(S(C)(=O)=O)n2C)cc1	> 200	> 800	> 200	> 200	> 200	
Cn1nc(S(C)(=O)=O)nc1-c1ccccc1	> 200	> 800	> 200	> 200	> 200	
CSc1nnc(-c2ccc(C)cc2)n1C			> 100	> 100	> 100	LD50 [9]: 800 mg/kg; ED50 (Mus musculus [11]): 100 mg/kg
CC[S+]([O-])c1nnc(-c2ccccc2F)n1C (stereo unspecified)	32.7	> 800		> 200	> 200	ED50 (Mus musculus [2]): 200 mg/kg
Cn1c(-c2cccc3ccccc23)nnc1[S+](C)[O-] (stereo unspecified)	> 200	> 800	> 200	> 200	> 200	
Cn1c(-c2cccc(F)c2)nnc1S(C)(=O)=O	12.1	> 800	> 200	> 200	> 200	
Cn1c(-c2cccs2)nnc1S(C)(=O)=O	> 200	> 800	> 200	> 200	> 200	
CCCC(CCC)C(=O)O [VALPROIC ACID]	> 200		> 200			ED50 (Mus musculus [14]): 200 mg/kg
